Assay results taken from ChEMBL document CHEMBL1255453, “Affinity of ceftaroline and other beta-lactams for penicillin-binding proteins from Staphylococcus aureus and Streptococcus pneumoniae” (Antimicrob Agents Chemother, 2010).
≈ marks a conversion by molar mass, not a printed value.

Legend:
[1] = Binding affinity to methicillin-, vancomycin-susceptible Staphylococcus aureus ATCC 29213 PBP2 by competitive binding assay
Method in brief: (§1)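 MSSA grown in brain heart infusion broth and harvested at OD600 0.3–0.4. Lysed with lysozyme, lysostaphin, DNase I, freeze-thaw and sonication; membranes collected at 100,000 × g. Membranes (100 μg protein) incubated with β-lactam 10 min at 37°C, then Bocillin FL 40 μg/ml, 15 min at 37°C. SDS-PAGE, fluorescence at 520 nm. IC50 is 50% inhibition of Bocillin FL binding; 3 membrane isolations.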

[2] = Binding affinity to methicillin-, vancomycin-susceptible Staphylococcus aureus ATCC 29213 PBP3 by competitive binding assay; method in brief: as §1
[3] = Binding affinity to methicillin-, linezolid-resistant, vancomycin-intermediate, beta-lactamase-positive Staphylococcus aureus 2149A PBP3 by competitive binding assay
Staphylococcus aureus [4] = experiment: Antibacterial activity against methicillin-, daptomycin-resistant, vancomycin-intermediate, beta-lactamase-positive Staphylococcus aureus 25 by macrodilution method; assay type: functional
Method in brief: (§2)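 CLSI broth macrodilution MICs. The S. aureus set is 5 MRSA strains (hVISA, VISA, VRSA) plus 1 MSSA. The S. pneumoniae set is 7 clonally unrelated clinical isolates, categorised by penicillin G against 2006 CLSI M100-S17 criteria (resistant ≥2 μg/ml, susceptible ≤0.06 μg/ml).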

[5] = Binding affinity to methicillin-resistant, heteroresistant vancomycin-intermediate, beta-lactamase-negative Staphylococcus aureus 873 PBP2 by competitive binding assay
Streptococcus pneumoniae [6] = experiment: Antibacterial activity against penicillin-resistant Streptococcus pneumoniae 1564 by macrodilution method; assay type: functional; method in brief: as §2
[7] = Binding affinity to methicillin-, vancomycin-resistant, beta-lactamase-positive Staphylococcus aureus 510 PBP3 by competitive binding assay
Streptococcus pneumoniae [8] = experiment: Antibacterial activity against penicillin-resistant Streptococcus pneumoniae 3413 by macrodilution method; assay type: functional; method in brief: as §2
Staphylococcus aureus [9] = experiment: Antibacterial activity against methicillin-resistant, heteroresistant vancomycin-intermediate, beta-lactamase-negative Staphylococcus aureus 873 by macrodilution method; assay type: functional; method in brief: as §2
[10] = Binding affinity to methicillin-, linezolid-resistant, vancomycin-intermediate, beta-lactamase-positive Staphylococcus aureus 2149A PBP2 by competitive binding assay
Streptococcus pneumoniae [11] = experiment: Antibacterial activity against penicillin-resistant Streptococcus pneumoniae 24 by macrodilution method; assay type: functional; method in brief: as §2
[12] = Binding affinity to methicillin-, vancomycin-resistant, beta-lactamase-positive Staphylococcus aureus 510 PBP2 by competitive binding assay
Staphylococcus aureus [13] = experiment: Antibacterial activity against methicillin-resistant, vancomycin-intermediate, beta-lactamase-positive Staphylococcus aureus 1287 by macrodilution method; assay type: functional; method in brief: as §2
[14] = Binding affinity to against methicillin-, daptomycin-resistant, vancomycin-intermediate, beta-lactamase-positive Staphylococcus aureus 25 PBP2 by competitive binding assay
Method in brief: (§3)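 MRSA strain harvested in stationary phase (OD600 >2.00). Membranes prepared by enzymatic lysis, freeze-thaw, sonication and ultracentrifugation, then preincubated with clavulanic acid 1 mg/ml. β-Lactam competition 10 min at 37°C, then Bocillin FL 40 μg/ml, 15 min at 37°C. SDS-PAGE, 520 nm imaging; IC50 = 50% inhibition of Bocillin FL labeling; 3 membrane isolations.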

[15] = Binding affinity to methicillin-resistant, heteroresistant vancomycin-intermediate, beta-lactamase-negative Staphylococcus aureus 873 PBP1 by competitive binding assay
Streptococcus pneumoniae [16] = experiment: Antibacterial activity against penicillin-resistant Streptococcus pneumoniae 2688 by macrodilution method; assay type: functional; method in brief: as §2
MecA = biological target: T1, MecA (Staphylococcus aureus, UniProt Q7DHH4); experiment: Binding affinity to against methicillin-, daptomycin-resistant, vancomycin-intermediate, beta-lactamase-positive Staphylococcus aureus 25 PBP2a by competitive binding assay; method in brief: as §3
T1 sequence (Q7DHH4 whole entry): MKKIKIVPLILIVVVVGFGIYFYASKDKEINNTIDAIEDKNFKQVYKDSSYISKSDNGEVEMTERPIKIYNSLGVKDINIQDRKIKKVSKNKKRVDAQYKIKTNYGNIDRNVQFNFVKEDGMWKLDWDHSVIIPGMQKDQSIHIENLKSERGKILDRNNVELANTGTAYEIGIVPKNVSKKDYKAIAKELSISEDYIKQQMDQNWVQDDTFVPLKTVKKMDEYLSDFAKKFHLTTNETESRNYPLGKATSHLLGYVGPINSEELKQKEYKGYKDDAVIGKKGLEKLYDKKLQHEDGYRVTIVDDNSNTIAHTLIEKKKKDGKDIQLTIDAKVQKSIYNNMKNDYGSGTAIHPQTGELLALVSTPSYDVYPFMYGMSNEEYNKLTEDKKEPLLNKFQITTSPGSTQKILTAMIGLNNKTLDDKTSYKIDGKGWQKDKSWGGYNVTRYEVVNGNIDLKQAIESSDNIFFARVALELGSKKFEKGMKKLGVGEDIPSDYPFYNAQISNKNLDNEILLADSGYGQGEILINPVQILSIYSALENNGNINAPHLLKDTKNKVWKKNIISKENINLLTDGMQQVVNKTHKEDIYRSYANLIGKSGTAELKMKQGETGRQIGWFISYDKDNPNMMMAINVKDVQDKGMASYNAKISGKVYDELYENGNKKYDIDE

[17] = Binding affinity to against methicillin-, daptomycin-resistant, vancomycin-intermediate, beta-lactamase-positive Staphylococcus aureus 25 PBP3 by competitive binding assay; method in brief: as §3
[18] = Binding affinity to against methicillin-, daptomycin-resistant, vancomycin-intermediate, beta-lactamase-positive Staphylococcus aureus 25 PBP1 by competitive binding assay; method in brief: as §3
[19] = Binding affinity to methicillin-resistant, vancomycin-intermediate, beta-lactamase-positive Staphylococcus aureus 1287 PBP1 by competitive binding assay
Streptococcus pneumoniae [20] = experiment: Antibacterial activity against penicillin-susceptible Streptococcus pneumoniae 1076 by macrodilution method; assay type: functional; method in brief: as §2
[21] = Binding affinity to methicillin-, linezolid-resistant, vancomycin-intermediate, beta-lactamase-positive Staphylococcus aureus 2149A PBP1 by competitive binding assay
[22] = Binding affinity to methicillin-, vancomycin-susceptible Staphylococcus aureus ATCC 29213 PBP1 by competitive binding assay; method in brief: as §1
Staphylococcus aureus [23] = experiment: Antibacterial activity against methicillin-, vancomycin-susceptible Staphylococcus aureus ATCC 29213 by macrodilution method; assay type: functional; method in brief: as §2
[24] = Binding affinity to methicillin-resistant, vancomycin-intermediate, beta-lactamase-positive Staphylococcus aureus 1287 PBP4 by competitive binding assay
[25] = Binding affinity to methicillin-, vancomycin-resistant, beta-lactamase-positive Staphylococcus aureus 510 PBP4 by competitive binding assay
Staphylococcus aureus [26] = experiment: Antibacterial activity against methicillin-, linezolid-resistant, vancomycin-intermediate, beta-lactamase-positive Staphylococcus aureus 2149A by macrodilution method; assay type: functional; method in brief: as §2

| SMILES | IC50 [1] | IC50 [2] | IC50 [3] | MIC (Staphylococcus aureus [4]) | IC50 [5] | MIC (Streptococcus pneumoniae [6]) | IC50 [7] | MIC (Streptococcus pneumoniae [8]) | MIC (Staphylococcus aureus [9]) | IC50 [10] | MIC (Streptococcus pneumoniae [11]) | IC50 [12] | MIC (Staphylococcus aureus [13]) | IC50 [14] | IC50 [15] | MIC (Streptococcus pneumoniae [16]) | IC50 (MecA) | IC50 [17] | IC50 [18] | IC50 [19] | also measured |
| --- | --- | --- | --- | --- | --- | --- | --- | --- | --- | --- | --- | --- | --- | --- | --- | --- | --- | --- | --- | --- | --- |
| CO/N=C(\C(=O)N[C@@H]1C(=O)N2C(C(=O)O)=C(COC(C)=O)CS[C@H]12)c1csc(N)n1 [CEFOTAXIME] | 0.25 µg/mL (≈ 0.549 µM) | 1 µg/mL (≈ 2.2 µM) | 2 µg/mL (≈ 4.39 µM) | > 64 µg/mL | 0.5 µg/mL (≈ 1.1 µM) | 32 µg/mL (≈ 70.3 µM) | 0.25 µg/mL (≈ 0.549 µM) | 2 µg/mL (≈ 4.39 µM) | > 64 µg/mL | 1 µg/mL (≈ 2.2 µM) | 1 µg/mL (≈ 2.2 µM) | 0.25 µg/mL (≈ 0.549 µM) | 4 µg/mL (≈ 8.78 µM) | 2 µg/mL (≈ 4.39 µM) | 2 µg/mL (≈ 4.39 µM) | 16 µg/mL (≈ 35.1 µM) | 1100 nM | 1 µg/mL (≈ 2.2 µM) | 16 µg/mL (≈ 35.1 µM) | 1 µg/mL (≈ 2.2 µM) | MIC (Streptococcus pneumoniae [20]): 0.03 µg/mL (≈ 0.0659 µM); IC50 [21]: 4 µg/mL (≈ 8.78 µM); IC50 [22]: 0.25 µg/mL (≈ 0.549 µM); MIC (Staphylococcus aureus [23]): 2 µg/mL (≈ 4.39 µM); IC50 [24]: > 128 µg/mL; IC50 [25]: > 128 µg/mL; MIC (Staphylococcus aureus [26]): 32 µg/mL (≈ 70.3 µM) |
| CO/N=C(\C(=O)N[C@@H]1C(=O)N2C(C(=O)O)=C(CSc3nc(=O)c(O)nn3C)CS[C@H]12)c1csc(N)n1 [CEFTRIAXONE] | 0.25 µg/mL (≈ 0.451 µM) | 1 µg/mL (≈ 1.8 µM) | 2 µg/mL (≈ 3.61 µM) | > 64 µg/mL | 0.5 µg/mL (≈ 0.902 µM) | 32 µg/mL (≈ 57.7 µM) | 0.25 µg/mL (≈ 0.451 µM) | 2 µg/mL (≈ 3.61 µM) | > 64 µg/mL | 1 µg/mL (≈ 1.8 µM) | 2 µg/mL (≈ 3.61 µM) | 0.25 µg/mL (≈ 0.451 µM) | 8 µg/mL (≈ 14.4 µM) | 2 µg/mL (≈ 3.61 µM) | 2 µg/mL (≈ 3.61 µM) | 8 µg/mL (≈ 14.4 µM) | 451 nM | 1 µg/mL (≈ 1.8 µM) | 16 µg/mL (≈ 28.9 µM) | 1 µg/mL (≈ 1.8 µM) | MIC (Streptococcus pneumoniae [20]): 0.03 µg/mL (≈ 0.0541 µM); IC50 [21]: 4 µg/mL (≈ 7.21 µM); IC50 [22]: 0.25 µg/mL (≈ 0.451 µM); MIC (Staphylococcus aureus [23]): 2 µg/mL (≈ 3.61 µM); IC50 [24]: > 128 µg/mL; IC50 [25]: > 128 µg/mL; MIC (Staphylococcus aureus [26]): 64 µg/mL (≈ 115 µM) |
| CC1(C)S[C@@H]2[C@H](NC(=O)Cc3ccccc3)C(=O)N2[C@H]1C(=O)O [PENICILLIN G] | 8 µg/mL (≈ 23.9 µM) | 1 µg/mL (≈ 2.99 µM) | 2 µg/mL (≈ 5.98 µM) | 64 µg/mL (≈ 191 µM) | 0.5 µg/mL (≈ 1.5 µM) | 16 µg/mL (≈ 47.8 µM) | 4 µg/mL (≈ 12 µM) | 4 µg/mL (≈ 12 µM) | 8 µg/mL (≈ 23.9 µM) | > 128 µg/mL | 4 µg/mL (≈ 12 µM) | 64 µg/mL (≈ 191 µM) | 32 µg/mL (≈ 95.7 µM) | 1 µg/mL (≈ 2.99 µM) | 0.5 µg/mL (≈ 1.5 µM) | 8 µg/mL (≈ 23.9 µM) | 12000 nM | 0.5 µg/mL (≈ 1.5 µM) | 0.5 µg/mL (≈ 1.5 µM) | 4 µg/mL (≈ 12 µM) | MIC (Streptococcus pneumoniae [20]): 0.03 µg/mL (≈ 0.0897 µM); IC50 [21]: 2 µg/mL (≈ 5.98 µM); IC50 [22]: 4 µg/mL (≈ 12 µM); MIC (Staphylococcus aureus [23]): 1 µg/mL (≈ 2.99 µM); IC50 [24]: 4 µg/mL (≈ 12 µM); IC50 [25]: 64 µg/mL (≈ 191 µM); MIC (Staphylococcus aureus [26]): 64 µg/mL (≈ 191 µM) |
